Holding throughout (type): cell-based
One assay concerns the target T1, Thromboxane A2 receptor (Homo sapiens, UniProt P21731).
T1 sequence (P21731 whole entry): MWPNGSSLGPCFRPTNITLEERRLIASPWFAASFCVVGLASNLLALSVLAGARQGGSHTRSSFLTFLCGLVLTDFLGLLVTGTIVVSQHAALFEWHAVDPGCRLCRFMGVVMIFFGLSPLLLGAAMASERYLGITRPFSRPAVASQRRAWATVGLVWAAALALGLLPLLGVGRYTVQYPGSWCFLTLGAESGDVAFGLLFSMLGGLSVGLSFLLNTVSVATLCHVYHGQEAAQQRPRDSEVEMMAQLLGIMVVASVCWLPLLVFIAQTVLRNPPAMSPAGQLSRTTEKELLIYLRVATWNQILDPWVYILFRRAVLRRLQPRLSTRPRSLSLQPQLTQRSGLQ
Briefly: Binding affinity towards TP receptor expressed in HEK293 ebna cells recombinantly expressing the corresponding human prostanoid cDNAs. Put shortly: (§1)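 Competition binding used membrane preparations, not intact cells, from HEK293ebna cells expressing each recombinant human prostanoid receptor cDNA.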

Assay [1] deals with Prostaglandin E2 receptor EP4 subtype (Homo sapiens, UniProt P35408). Briefly: Binding affinity towards EP4 receptor expressed in HEK293 ebna cells recombinantly expressing the corresponding human prostanoid cDNAs.
Prostaglandin E2 receptor EP4 subtype, sequence (P35408 whole entry): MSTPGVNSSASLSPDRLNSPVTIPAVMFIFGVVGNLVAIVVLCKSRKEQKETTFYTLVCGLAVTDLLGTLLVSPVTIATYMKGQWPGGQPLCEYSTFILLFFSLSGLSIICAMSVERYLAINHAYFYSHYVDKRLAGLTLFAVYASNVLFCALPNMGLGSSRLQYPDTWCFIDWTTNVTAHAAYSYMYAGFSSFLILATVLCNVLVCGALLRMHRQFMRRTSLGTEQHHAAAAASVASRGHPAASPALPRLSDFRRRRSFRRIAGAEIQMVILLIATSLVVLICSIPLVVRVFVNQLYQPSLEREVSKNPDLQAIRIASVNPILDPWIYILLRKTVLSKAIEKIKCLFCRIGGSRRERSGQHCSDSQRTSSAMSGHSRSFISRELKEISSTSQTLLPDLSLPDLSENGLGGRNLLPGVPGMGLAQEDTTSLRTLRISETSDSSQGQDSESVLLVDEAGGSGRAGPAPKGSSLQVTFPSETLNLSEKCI
For the next assay, the target named is Prostacyclin receptor (Homo sapiens, UniProt P43119). Briefly: Binding affinity towards IP receptor expressed in HEK293 ebna cells recombinantly expressing the corresponding human prostanoid cDNAs. Put shortly: as §1
Prostacyclin receptor, sequence (P43119 whole entry): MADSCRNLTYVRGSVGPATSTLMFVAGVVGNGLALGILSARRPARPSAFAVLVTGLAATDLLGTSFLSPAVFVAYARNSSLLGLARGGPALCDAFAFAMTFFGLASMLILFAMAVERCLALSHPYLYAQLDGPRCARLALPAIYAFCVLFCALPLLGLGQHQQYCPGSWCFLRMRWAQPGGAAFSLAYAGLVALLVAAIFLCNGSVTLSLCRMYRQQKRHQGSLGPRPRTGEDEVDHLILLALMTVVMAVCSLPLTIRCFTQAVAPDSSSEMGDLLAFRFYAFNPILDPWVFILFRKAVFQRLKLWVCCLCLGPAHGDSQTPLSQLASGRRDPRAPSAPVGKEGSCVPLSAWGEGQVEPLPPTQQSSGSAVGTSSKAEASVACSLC
Assay [2] concerns the target Prostaglandin F2-alpha receptor (Homo sapiens, UniProt P43088). In words: Binding affinity towards FP receptor expressed in HEK293 ebna cells recombinantly expressing the corresponding human prostanoid cDNAs. In short, it runs like this:
as §1

Assay [3] concerns the target T2, Prostaglandin D2 receptor (Homo sapiens, UniProt Q13258).
T2 sequence (Q13258 whole entry): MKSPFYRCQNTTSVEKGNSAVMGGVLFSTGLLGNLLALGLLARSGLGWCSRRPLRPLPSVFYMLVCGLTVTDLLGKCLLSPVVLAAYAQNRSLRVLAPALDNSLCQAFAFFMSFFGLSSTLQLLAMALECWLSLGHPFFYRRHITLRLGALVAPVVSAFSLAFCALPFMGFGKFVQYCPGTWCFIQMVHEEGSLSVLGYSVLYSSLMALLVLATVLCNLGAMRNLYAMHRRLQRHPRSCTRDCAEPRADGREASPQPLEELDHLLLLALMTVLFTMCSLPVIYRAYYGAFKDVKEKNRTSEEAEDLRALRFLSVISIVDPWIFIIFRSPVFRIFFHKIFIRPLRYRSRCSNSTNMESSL
Briefly: Binding affinity towards DP receptor expressed in HEK293 ebna cells recombinantly expressing the corresponding human prostanoid cDNAs. Put shortly: as §1

For assay [4], the target named is T3, Prostaglandin E2 receptor EP3 subtype (Homo sapiens, UniProt P43115).
T3 sequence (P43115 whole entry): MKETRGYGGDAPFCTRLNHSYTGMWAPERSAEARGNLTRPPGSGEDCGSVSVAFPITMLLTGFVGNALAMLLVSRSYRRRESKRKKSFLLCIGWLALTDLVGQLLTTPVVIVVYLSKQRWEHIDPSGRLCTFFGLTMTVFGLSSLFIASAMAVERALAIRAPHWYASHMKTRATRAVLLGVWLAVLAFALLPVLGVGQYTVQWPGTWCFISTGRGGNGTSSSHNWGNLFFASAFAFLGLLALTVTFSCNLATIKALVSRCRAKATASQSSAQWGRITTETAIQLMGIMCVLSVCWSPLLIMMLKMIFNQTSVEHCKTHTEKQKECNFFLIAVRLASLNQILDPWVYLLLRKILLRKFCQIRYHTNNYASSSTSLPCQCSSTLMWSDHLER
Briefly: Binding affinity towards EP3 receptor expressed in HEK293 ebna cells recombinantly expressing the corresponding human prostanoid cDNAs. Put shortly:
as §1

The target in assay [5] is Prostaglandin E2 receptor EP2 subtype (Homo sapiens, UniProt P43116). Briefly: Binding affinity towards EP2 receptor expressed in HEK293 ebna cells recombinantly expressing the corresponding human prostanoid cDNAs. In short, it runs like this:
as §1

In assay [6] the target is T4, Prostaglandin E2 receptor EP1 subtype (Homo sapiens, UniProt P34995).
T4 sequence (P34995 whole entry): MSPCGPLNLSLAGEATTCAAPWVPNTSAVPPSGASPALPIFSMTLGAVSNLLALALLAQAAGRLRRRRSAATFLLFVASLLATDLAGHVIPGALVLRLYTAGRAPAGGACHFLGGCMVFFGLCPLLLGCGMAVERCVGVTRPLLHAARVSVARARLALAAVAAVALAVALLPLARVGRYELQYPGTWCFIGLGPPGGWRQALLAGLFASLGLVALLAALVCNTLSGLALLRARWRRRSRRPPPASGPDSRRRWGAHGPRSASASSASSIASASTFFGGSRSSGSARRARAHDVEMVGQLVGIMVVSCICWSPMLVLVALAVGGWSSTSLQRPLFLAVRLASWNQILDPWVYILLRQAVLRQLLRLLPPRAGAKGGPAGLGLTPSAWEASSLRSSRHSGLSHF
In words: Binding affinity towards EP1 receptor expressed in HEK293 ebna cells recombinantly expressing the corresponding human prostanoid cDNAs. Put shortly: as §1

The structures appear in SMILES notation.

Prostaglandin F2-alpha receptor, sequence (P43088 whole entry): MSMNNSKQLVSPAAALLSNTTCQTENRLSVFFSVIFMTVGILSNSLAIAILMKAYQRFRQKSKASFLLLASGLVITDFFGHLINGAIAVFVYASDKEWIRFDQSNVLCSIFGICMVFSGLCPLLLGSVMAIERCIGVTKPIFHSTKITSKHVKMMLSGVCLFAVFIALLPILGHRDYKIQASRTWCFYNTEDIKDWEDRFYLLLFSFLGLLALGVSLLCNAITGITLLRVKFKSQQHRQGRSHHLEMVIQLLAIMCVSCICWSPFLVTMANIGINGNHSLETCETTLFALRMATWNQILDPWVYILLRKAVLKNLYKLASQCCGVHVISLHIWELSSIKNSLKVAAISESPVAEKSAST
Prostaglandin E2 receptor EP2 subtype, sequence (P43116 whole entry): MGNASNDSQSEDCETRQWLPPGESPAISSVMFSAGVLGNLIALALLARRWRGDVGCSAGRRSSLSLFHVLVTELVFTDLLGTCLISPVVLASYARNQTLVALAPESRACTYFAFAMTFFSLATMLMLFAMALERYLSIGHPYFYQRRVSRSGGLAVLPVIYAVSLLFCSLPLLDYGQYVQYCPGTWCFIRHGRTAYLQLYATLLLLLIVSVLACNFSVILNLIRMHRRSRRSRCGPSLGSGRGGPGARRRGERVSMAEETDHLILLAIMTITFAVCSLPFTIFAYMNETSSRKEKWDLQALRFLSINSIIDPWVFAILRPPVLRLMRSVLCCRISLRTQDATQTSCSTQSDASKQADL

Regarding `CCCCCC(O)CC[C@@H]1CCC(=O)N1CCCCCCC(=O)O` (some centres undefined), the Ki at Thromboxane A2 receptor is over 13 µM; in assay [1], 1.11 µM; at Prostacyclin receptor, over 13 µM; in assay [2] it was over 13 µM; in assay [3], over 13 µM; in assay [4] it was 2.32 µM. Moreover, the Ki was 3.61 µM in assay [5] and over 13 µM in assay [6].
Consider `CCCCCC(O)/C=C/[C@H]1CCC(=O)N1CCCCCCC(=O)O` (some centres undefined), for which the Ki at Thromboxane A2 receptor was over 13 µM; in assay [1], 0.006 µM; at Prostacyclin receptor it was over 13 µM; in assay [2], over 13 µM; in assay [3], over 13 µM; in assay [4], 0.419 µM. Also, the Ki in assay [5] is 6.68 µM; in assay [6], over 13 µM.
Take `O=C(O)CCSCCCCN1C(=O)CC[C@@H]1/C=C/C(O)Cc1ccccc1` (some centres undefined): the Ki was over 13 µM at Thromboxane A2 receptor; 0.14 µM in assay [1]; over 13 µM on Prostacyclin receptor; over 13 µM in assay [2]; over 13 µM in assay [3]; over 13 µM in assay [4]. Further, the Ki in assay [5] and in assay [6] was over 13 µM throughout.
For the compound `O=C(O)CCCCCCN1C(=O)CC[C@@H]1/C=C/C(O)C1CCCCC1` (some centres undefined), the Ki at Thromboxane A2 receptor is over 13 µM; in assay [1] it was 3.5 µM; at Prostacyclin receptor, over 13 µM; in assay [2], over 13 µM; in assay [3], over 13 µM; in assay [4], over 13 µM. For the same compound, the Ki in assay [5] and in assay [6] was over 13 µM each time.
As for `O=C1CC[C@H](/C=C/C(O)Cc2ccccc2)N1CCCCSc1nnn[nH]1` (some centres undefined), the Ki on Thromboxane A2 receptor was over 13 µM; in assay [1], 0.243 µM; at Prostacyclin receptor, over 13 µM; in assay [2], over 13 µM; in assay [3], over 13 µM; in assay [4], over 13 µM. Moreover, the Ki in assay [5] and in assay [6] was over 13 µM each time.
On to `CCCCCC(O)/C=C/[C@@H]1CCC(=O)N1CCCCCCC(=O)O` (some centres undefined), for which the Ki on Thromboxane A2 receptor was over 13 µM; in assay [1] it was 1.41 µM; at Prostacyclin receptor, over 13 µM; in assay [2], over 13 µM; in assay [3] it was over 13 µM; in assay [4] it was 1.22 µM. Also, the Ki in assay [5] and in assay [6] was over 13 µM each time.
Regarding `CCCCCC(O)CCC1CCC(=O)N1CCCCCCC(=O)O` (centres undefined), the Ki was over 13 µM on Thromboxane A2 receptor; 0.035 µM in assay [1]; over 13 µM at Prostacyclin receptor; over 13 µM in assay [2]; over 13 µM in assay [3]; 2 µM in assay [4]. The Ki in assay [5] was 3 µM; in assay [6], over 13 µM.
With `O=C1CC[C@H](/C=C/[C@@H](O)Cc2ccccc2)N1CCCCCCc1nnn[nH]1.O=C1CC[C@H](/C=C/[C@H](O)Cc2ccccc2)N1CCCCCCc1nnn[nH]1`, the Ki on Thromboxane A2 receptor is over 13 µM; in assay [1], 0.0025 µM; at Prostacyclin receptor, over 13 µM; in assay [2], over 13 µM; in assay [3] it was over 13 µM; in assay [4], over 13 µM. Moreover, the Ki in assay [5] and in assay [6] was over 13 µM in each case.
For `COCc1cccc(CC(O)/C=C/[C@H]2CCC(=O)N2CCCCCCC(=O)O)c1` (some centres undefined), the Ki was over 13 µM on Thromboxane A2 receptor; 0.0036 µM in assay [1]; over 13 µM on Prostacyclin receptor; over 13 µM in assay [2]; over 13 µM in assay [3]; over 13 µM in assay [4]. In addition, the Ki in assay [5] and in assay [6] was over 13 µM each time.
`COC(=O)CSCCCCN1C(=O)CC[C@@H]1/C=C/C(O)Cc1ccccc1` (some centres undefined): the Ki at Thromboxane A2 receptor was over 13 µM; in assay [1] it was 0.443 µM; on Prostacyclin receptor, over 13 µM; in assay [2], over 13 µM; in assay [3] it was over 13 µM; in assay [4], over 13 µM. Further, the Ki in assay [5] and in assay [6] was over 13 µM throughout.
Consider `CC(C)(c1ccccc1)C(O)/C=C/[C@H]1CCC(=O)N1CCCCCCC(=O)O` (some centres undefined), for which the Ki on Thromboxane A2 receptor was over 13 µM; in assay [1] it was 0.062 µM; on Prostacyclin receptor, over 13 µM; in assay [2], over 13 µM; in assay [3] it was over 13 µM; in assay [4] it was 10.6 µM. The inhibition constant Ki in assay [5] and in assay [6] was over 13 µM each time.
For the compound `O=C(O)CCCCCCN1C(=O)CC[C@@H]1/C=C/C(O)C1(c2ccccc2)CC1` (some centres undefined), the Ki at Thromboxane A2 receptor is over 13 µM; in assay [1], 0.012 µM; on Prostacyclin receptor, over 13 µM; in assay [2] it was over 13 µM; in assay [3], over 13 µM; in assay [4], 3.34 µM. In addition, the Ki in assay [5] and in assay [6] was over 13 µM throughout.
For `O=C1CC[C@H](/C=C/[C@H](O)Cc2ccccc2)N1CCCCCCc1nnn[nH]1`, the Ki at Thromboxane A2 receptor is over 13 µM; in assay [1], 0.23 µM; on Prostacyclin receptor, over 13 µM; in assay [2] it was over 13 µM; in assay [3], over 13 µM; in assay [4], over 13 µM. The Ki in assay [5] and in assay [6] was over 13 µM in each case.
On to `O=C(O)CCCCCCN1C(=O)CC[C@@H]1/C=C/C(O)CCc1ccccc1` (some centres undefined), for which the Ki at Thromboxane A2 receptor was over 13 µM; in assay [1], 0.102 µM; at Prostacyclin receptor, over 13 µM; in assay [2], over 13 µM; in assay [3], over 13 µM; in assay [4], 2.01 µM. Moreover, the Ki in assay [5] and in assay [6] was over 13 µM in each case.
For `CCCCCC(O)CC[C@H]1CCC(=O)N1CCCCCCC(=O)O` (some centres undefined), the Ki was over 13 µM at Thromboxane A2 receptor; 0.028 µM in assay [1]; over 13 µM on Prostacyclin receptor; over 13 µM in assay [2]; over 13 µM in assay [3]; 0.7 µM in assay [4]. Besides, the Ki was 4.05 µM in assay [5] and over 13 µM in assay [6].
On to `O=C1CC[C@H](/C=C/C(O)Cc2ccccc2)N1CCCCSCc1nn[nH]n1` (some centres undefined), for which the Ki on Thromboxane A2 receptor was over 13 µM; in assay [1], 0.066 µM; on Prostacyclin receptor, over 13 µM; in assay [2] it was over 13 µM; in assay [3], over 13 µM; in assay [4], over 13 µM. The Ki in assay [5] and in assay [6] was over 13 µM each time.
Take `O=C(O)CSCCCCN1C(=O)CC[C@@H]1/C=C/C(O)Cc1ccccc1` (some centres undefined): the Ki is over 13 µM at Thromboxane A2 receptor; 0.013 µM in assay [1]; over 13 µM on Prostacyclin receptor; over 13 µM in assay [2]; over 13 µM in assay [3]; over 13 µM in assay [4]. Further, the Ki in assay [5] and in assay [6] was over 13 µM throughout.
For the compound `CC(O)(/C=C/[C@H]1CCC(=O)N1CCCCCCC(=O)O)Cc1ccccc1` (some centres undefined), the Ki on Thromboxane A2 receptor is over 13 µM; in assay [1], 2.1 µM; at Prostacyclin receptor, over 13 µM; in assay [2], over 13 µM; in assay [3], over 13 µM; in assay [4], over 13 µM. In addition, the Ki in assay [5] and in assay [6] was over 13 µM each time.
